# Data taken from PMC9073569 (JAMA Network Open, 2022).
# Read-outs that look alike come from different tables or passages of the source.
# Tests used:
# [1] = tested on: moderate to severe pruritus in patients receiving hemodialysis; test: 24-hour Worst Itching Intensity Numerical Rating Scale; assay type: in vivo, Japanese patients; settings: week 8; for proportion of 4-point improvement in the NRS score: placebo 36%; for proportion of 3-point improvement in the NRS score: placebo 50%
# How it was run: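 Adults aged 20 or older with ESKD on hemodialysis 3 times weekly for at least 12 weeks, with weekly mean NRS above 4, were randomized double-blind. Test compound or placebo was given IV after each dialysis session for 8 weeks. Worst itch over the prior 24 h (0–10) was logged daily in an e-diary and averaged weekly. Proportions improving ≥3 or ≥4 points at week 8 were compared with placebo by Fisher exact test.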
# [2] = tested on: patients with pruritus receiving hemodialysis; assay type: in vivo, Japanese patients; settings: for Constipation / Death / Malaise / Other serious adverse drug reactions / Pyrexia: placebo 0; for Adverse events leading to Discontinuation / Nausea: placebo 1 (2); for Adverse events leading to Interruption / Arthralgia / Blood pressure decreased / Other serious adverse events: placebo 2 (3); for Dizziness / Procedural hypotension / Somnolence / Vomiting: placebo 3 (5); for Adverse drug reactions / Nasopharyngitis: placebo 7 (11); for Adverse events: placebo 42 (67); for drug-related serious AEs (kind of event): patients recovered after discontinuing or suspending use of the study drug
# [3] = Plasma concentrations of difelikefalin; assay type: in vivo, Japanese patients; settings: weeks 1, 4, and 7; LC-MS/MS
# How it was run: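 Test compound was given IV at 0.25, 0.5 or 1.0 μg/kg after each hemodialysis session, 3 times weekly, with volume set by dry weight. Plasma was sampled before the first dialysis (weeks 1, 2, 4, 7, 8), 5 min post-dose (weeks 1, 4, 7), before the second dialysis (weeks 1, 4, 7) and 1 h post-dose (week 7). Assay was LC-MS/MS; summaries included geometric means and geometric CV.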
# [4] = cited from earlier work
# [5] = tested on: pruritus in patients receiving hemodialysis; settings: 0.5, 1.0, and 1.5 μg/kg; previous phase 2 trial in the US; cited from earlier work
# [6] = 0.25 μg/kg iv 3 times a week, 8 weeks, n = 61
# [7] = 0.5 μg/kg iv 3 times a week, 8 weeks, n = 61
# [8] = 1.0 μg/kg iv 3 times a week, 8 weeks, n = 62
substance,measurement,setting,value
difelikefalin,proportion of 4-point improvement in the NRS score,"[1]; 0.25 μg/kg iv 3 times a week, n = 20 of 59",34%
same,proportion of 3-point improvement in the NRS score,"[1]; 0.25 μg/kg iv 3 times a week, n = 31 of 59",53%
same,proportion of 4-point improvement in the NRS score,"[1]; 0.5 μg/kg iv 3 times a week, n = 27 of 53",51%
same,proportion of 3-point improvement in the NRS score,"[1]; 0.5 μg/kg iv 3 times a week, n = 32 of 53",60%
same,proportion of 4-point improvement in the NRS score,"[1]; 1.0 μg/kg iv 3 times a week, n = 23 of 53",43%
same,proportion of 3-point improvement in the NRS score,"[1]; 1.0 μg/kg iv 3 times a week, n = 30 of 53",57%
same,Constipation,[2]; [6],5 (8) No. (%)
same,Death,[2]; [6],0 No. (%)
same,Malaise,[2]; [6],2 (3) No. (%)
same,Other serious adverse drug reactions,[2]; [6],0 No. (%)
same,Pyrexia,[2]; [6],2 (3) No. (%)
same,Adverse events leading to Discontinuation,[2]; [6],0 No. (%)
same,Nausea,[2]; [6],0 No. (%)
same,Adverse events leading to Interruption,[2]; [6],0 No. (%)
same,Arthralgia,[2]; [6],3 (5) No. (%)
same,Blood pressure decreased,[2]; [6],0 No. (%)
same,Other serious adverse events,[2]; [6],3 (5) No. (%)
same,Dizziness,[2]; [6],3 (5) No. (%)
same,Procedural hypotension,[2]; [6],4 (7) No. (%)
same,Somnolence,[2]; [6],2 (3) No. (%)
same,Vomiting,[2]; [6],1 (2) No. (%)
same,Adverse drug reactions,[2]; [6],9 (15) No. (%)
same,Nasopharyngitis,[2]; [6],8 (13) No. (%)
same,Adverse events,[2]; [6],44 (72) No. (%)
same,drug-related serious AEs (kind of event),[2]; 0.5 μg/kg group,Altered state of consciousness
same,Constipation,[2]; [7],3 (5) No. (%)
same,Death,[2]; [7],0 No. (%)
same,Malaise,[2]; [7],2 (3) No. (%)
same,Other serious adverse drug reactions,[2]; [7],1 (2) No. (%)
same,Pyrexia,[2]; [7],4 (7) No. (%)
same,Adverse events leading to Discontinuation,[2]; [7],4 (7) No. (%)
same,Nausea,[2]; [7],1 (2) No. (%)
same,Adverse events leading to Interruption,[2]; [7],5 (8) No. (%)
same,Arthralgia,[2]; [7],5 (8) No. (%)
same,Blood pressure decreased,[2]; [7],4 (7) No. (%)
same,Other serious adverse events,[2]; [7],8 (13) No. (%)
same,Dizziness,[2]; [7],3 (5) No. (%)
same,Procedural hypotension,[2]; [7],3 (5) No. (%)
same,Somnolence,[2]; [7],3 (5) No. (%)
same,Vomiting,[2]; [7],1 (2) No. (%)
same,Adverse drug reactions,[2]; [7],9 (15) No. (%)
same,Nasopharyngitis,[2]; [7],6 (10) No. (%)
same,Adverse events,[2]; [7],47 (77) No. (%)
same,drug-related serious AEs (kind of event),[2]; 1.0 μg/kg group,obstruction in the small intestine
same,Constipation,[2]; [8],7 (11) No. (%)
same,Death,[2]; [8],0 No. (%)
same,Malaise,[2]; [8],4 (6) No. (%)
same,Other serious adverse drug reactions,[2]; [8],1 (2) No. (%)
same,Pyrexia,[2]; [8],0 No. (%)
same,Adverse events leading to Discontinuation,[2]; [8],5 (8) No. (%)
same,Nausea,[2]; [8],4 (6) No. (%)
same,Adverse events leading to Interruption,[2]; [8],5 (8) No. (%)
same,Arthralgia,[2]; [8],2 (3) No. (%)
same,Blood pressure decreased,[2]; [8],3 (5) No. (%)
same,Other serious adverse events,[2]; [8],5 (8) No. (%)
same,Dizziness,[2]; [8],5 (8) No. (%)
same,Procedural hypotension,[2]; [8],2 (3) No. (%)
same,Somnolence,[2]; [8],6 (10) No. (%)
same,Vomiting,[2]; [8],4 (6) No. (%)
same,Adverse drug reactions,[2]; [8],17 (27) No. (%)
same,Nasopharyngitis,[2]; [8],3 (5) No. (%)
same,Adverse events,"[2]; 1.0 μg/kg iv 3 times a week, 8 weeks, n = 62, P = .02",53 (85) No. (%)
same,"changes in clinical laboratory tests, vital signs, and 12-lead electrocardiogram","[2]; 0.25, 0.5 and 1.0 μg/kg iv 3 times a week, 8 weeks",No notable changes
same,plasma difelikefalin concentrations in relation to body weight classification,[3],No significant differences
same,transfer to the CNS,[4],limited
same,dose response in relation to efficacy,[5],no clear dose response
